Data: ChEMBL document CHEMBL1151798, “Monoacylglycerol lipase regulates 2-arachidonoylglycerol action and arachidonic acid levels” (Bioorg Med Chem Lett, 2008)
Calls of active or inactive are those of the source. The rule behind the calls is not given here.

Legend:
[1] = test system: Mus musculus; assay: Increase in Swiss-Webster mouse brain 2-arachidonoylglycerol level at 100 mg/kg, ip; assay type: functional, organism-based; design: dose 100 mg/kg
In short: (§1)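 Mice received single intraperitoneal doses (10 or 100 mg/kg). Brain levels of 2-AG and arachidonic acid were then measured. Values are mean ± S.D., n=3 mice per treatment group.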

[2] = test system: Mus musculus; assay: Modulation of cataleptic behavior in Swiss-Webster mouse assessed as >10 sec latency along with flattened posture and open eyes at 10 mg/kg, ip by bar test; assay type: functional, organism-based; design: dose 10 mg/kg
In short: (§2)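 Mice were given an intraperitoneal dose of 10 or 100 mg/kg and scored for catalepsy by bar test. A cannabinoid response was a latency >10 s, plus a qualitatively flattened posture and remaining motionless with eyes open. n=3 mice per treatment group, mean ± S.D.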

[3] = test system: Mus musculus; assay: Increase in Swiss-Webster mouse brain 2-arachidonoylglycerol level at 10 mg/kg, ip; assay type: functional, organism-based; design: dose 10 mg/kg; in short: as §1
[4] = test system: Mus musculus; assay: Modulation of cataleptic behavior in Swiss-Webster mouse assessed as >10 sec latency along with flattened posture at 100 mg/kg, ip by bar test; assay type: functional, organism-based; design: dose 100 mg/kg; in short: as §2
[5] = test system: Mus musculus; assay: Decrease in Swiss-Webster mouse brain arachidonic acid level at 100 mg/kg, ip; assay type: functional, organism-based; design: dose 100 mg/kg; in short: as §1
[6] = test system: Mus musculus; assay: Decrease in Swiss-Webster mouse brain arachidonic acid level at 10 mg/kg, ip; assay type: functional, organism-based; design: dose 10 mg/kg; in short: as §1
[7] = molecular target: T1, Monoglyceride lipase (Mus musculus, UniProt O35678); assay: Inhibition of MAGL-mediated 2-arachidonoylglycerol hydrolysis in mouse brain; assay type: tissue-based
T1 sequence (O35678 whole entry): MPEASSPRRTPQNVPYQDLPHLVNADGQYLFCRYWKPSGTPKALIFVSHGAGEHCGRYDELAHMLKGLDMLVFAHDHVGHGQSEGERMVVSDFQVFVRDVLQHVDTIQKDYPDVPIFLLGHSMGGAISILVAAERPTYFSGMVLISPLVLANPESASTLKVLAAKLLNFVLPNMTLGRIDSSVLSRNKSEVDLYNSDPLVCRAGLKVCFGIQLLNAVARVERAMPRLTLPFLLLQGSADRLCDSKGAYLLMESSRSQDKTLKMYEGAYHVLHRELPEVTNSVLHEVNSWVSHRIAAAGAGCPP

[8] = molecular target: T2, Fatty-acid amide hydrolase 1 (Mus musculus, UniProt O08914); assay: Inhibition of FAAH-mediated [3H]anandamide hydrolysis in mouse brain; assay type: tissue-based
T2 sequence (O08914 whole entry): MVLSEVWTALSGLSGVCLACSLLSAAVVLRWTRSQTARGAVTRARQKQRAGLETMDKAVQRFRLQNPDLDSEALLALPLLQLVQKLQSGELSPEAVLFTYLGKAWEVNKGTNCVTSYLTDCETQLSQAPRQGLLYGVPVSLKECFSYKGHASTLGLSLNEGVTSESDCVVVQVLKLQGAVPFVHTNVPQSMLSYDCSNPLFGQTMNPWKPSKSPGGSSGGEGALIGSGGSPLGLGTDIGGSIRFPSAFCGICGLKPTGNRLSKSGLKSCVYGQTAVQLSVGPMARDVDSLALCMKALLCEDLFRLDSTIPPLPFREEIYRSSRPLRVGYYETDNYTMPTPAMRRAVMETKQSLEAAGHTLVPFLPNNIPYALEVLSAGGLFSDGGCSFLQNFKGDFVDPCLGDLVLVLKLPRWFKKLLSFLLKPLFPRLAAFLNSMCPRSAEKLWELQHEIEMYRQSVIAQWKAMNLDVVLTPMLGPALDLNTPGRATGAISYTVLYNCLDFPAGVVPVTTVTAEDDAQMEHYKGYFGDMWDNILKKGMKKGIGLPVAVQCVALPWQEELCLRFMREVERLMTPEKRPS

[9] = molecular target: Cannabinoid receptor 1 (Mus musculus, UniProt P47746); assay: Displacement of [3H]CP-55940 from CB1 receptor in mouse brain; assay type: tissue-based
Chain of Cannabinoid receptor 1 (P47746 whole entry): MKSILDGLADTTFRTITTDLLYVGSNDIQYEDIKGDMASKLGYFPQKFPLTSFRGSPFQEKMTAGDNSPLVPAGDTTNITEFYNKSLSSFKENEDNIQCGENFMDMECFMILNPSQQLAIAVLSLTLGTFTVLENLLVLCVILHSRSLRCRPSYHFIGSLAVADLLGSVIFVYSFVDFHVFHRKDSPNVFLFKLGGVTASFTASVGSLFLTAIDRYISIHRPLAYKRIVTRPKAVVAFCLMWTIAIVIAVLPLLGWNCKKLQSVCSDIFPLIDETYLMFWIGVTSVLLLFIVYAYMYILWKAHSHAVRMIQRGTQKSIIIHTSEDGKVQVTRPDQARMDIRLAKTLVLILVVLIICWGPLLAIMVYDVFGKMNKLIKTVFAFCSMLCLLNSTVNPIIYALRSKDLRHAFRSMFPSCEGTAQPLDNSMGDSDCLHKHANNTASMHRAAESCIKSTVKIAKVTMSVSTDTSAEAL

[10] = molecular target: Cannabinoid receptor 1 (Mus musculus) (UniProt P47746); assay: Displacement of [3H]CP-55940 from mouse CB1 receptor expressed in HEK293 cells up to 100,000 nM; assay type: cell-based
Chain of Cannabinoid receptor 1 (Mus musculus) (P47746 whole entry): as above

[11] = molecular target: Cannabinoid receptor 1 (Mus musculus) (UniProt P47746); assay: Displacement of [3H]CP-55940 from CB1 receptor in mouse brain at 100 nM; assay type: tissue-based

SMILES | Activity [1] | Activity [2] | Activity [3] | Activity [4] | Activity [5] | Activity [6] | IC50 [7] [nM] | IC50 [8] [nM] | IC50 [9] [nM] | Activity [10] | Bmax [11] [pmol/mg]
CCCCCCCCCCCCS(=O)(=O)F [DODECANESULFONYL FLUORIDE] | Active | Active | Active | Active | Active | Active | 200 | – | – | – | –
CCOP(=O)(OCC)Oc1ccc([N+](=O)[O-])cc1 [PARAOXON] | – | – | – | – | – | – | 2300 | 540 | 1200 | – | –
CCCCCCCCS(=O)(=O)F | Active | Active | Active | Active | Active | Active | 140 | 1.9 | – | – | –
CCCCCCCCCSP1(=O)OCc2ccccc2O1 (stereo not drawn) | – | – | – | – | – | – | 0.31 | 0.15 | – | – | –
CCCCCCCCCCCCP(=O)(Oc1ccc([N+](=O)[O-])cc1)OC(C)C (stereo not drawn) | – | – | – | – | – | – | 0.28 | 3 | 12 | – | –
CCOP(=O)(OCC)Oc1nc(Cl)c(Cl)cc1Cl | – | – | – | – | – | – | – | – | – | inactive | 0.17
CCCCCCCCCCCCP(=O)(OCC)Oc1nc(Cl)c(Cl)cc1Cl (stereo not drawn) | inactive | inactive | inactive | inactive | inactive | inactive | 0.14 | 42 | 14 | – | –
CCCCCCCCCCCCP(=O)(OCC)Oc1ccc(C#N)cc1 (stereo not drawn) | Active | Active | Active | Active | Active | Active | 0.07 | 12 | 4 | – | –
